Laboratory results published in ChEMBL document CHEMBL4007381, “Synthesis, X-ray crystal structure and anti-tumor activity of calix[n]arene polyhydroxyamine derivatives” (Eur J Med Chem, 2016).
Calls of active or inactive are those of the source. The rule behind the calls is not given here.

Experiments:
[1] = tested on: SW1990; assay: Cytotoxicity against human SW1990 cells assessed as reduction in cell viability at 10 uM measured after 72 hrs by SRB assay relative to control; type: functional; conditions: SW1990, 72 h, read-out: GI
Method in brief: (§1)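 Adherent cells were seeded at 1-5 × 10⁴/well and grown 24 h at 37 °C in 5% CO₂. They were treated at a single 10 µM concentration for 72 h in triplicate wells. Read-out was SRB staining after TCA fixation, with dye dissolved in Tris base and OD read at 565 nm. Viability was expressed relative to control.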

[2] = tested on: A549; assay: Cytotoxicity against human A549 cells assessed as reduction in cell viability at 10 uM measured after 72 hrs by SRB assay relative to control; type: functional; conditions: A549, 72 h, read-out: GI; method in brief: as §1
[3] = tested on: MDA-MB-231; assay: Cytotoxicity against human MDA-MB-231 cells assessed as reduction in cell viability at 10 uM measured after 72 hrs by SRB assay relative to control; type: functional; conditions: MDA-MB-231, 72 h, read-out: GI; method in brief: as §1
[4] = tested on: Raji; assay: Cytotoxicity against human Raji cells assessed as reduction in cell viability at 10 uM measured after 72 hrs by MTT assay relative to control; type: functional; conditions: read-out: GI
Method in brief: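 Raji suspension cells were seeded at 1-5 × 10⁴/well and grown 24 h. They were treated at 10 µM for 72 h in triplicate wells. Read-out was MTT for 4 h, then solubilization in HCl/isopropanol/SDS overnight and OD at 550 nm, relative to control.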

[5] = tested on: HeLa; assay: Cytotoxicity against human HeLa cells assessed as reduction in cell viability at 10 uM measured after 72 hrs by SRB assay relative to control; type: functional; conditions: read-out: GI; method in brief: as §1
[6] = tested on: SK-OV-3; assay: Cytotoxicity against human SKOV3 cells assessed as reduction in cell viability at 10 uM measured after 72 hrs by SRB assay relative to control; type: functional; conditions: SK-OV-3, 72 h, read-out: GI; method in brief: as §1
[7] = tested on: HeLa; assay: Cytotoxicity against human HeLa cells assessed as reduction in cell viability measured after 72 hrs by SRB assay; type: functional, cell-based
Method in brief: (§2)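 Adherent cells in log phase were seeded at 1-5 × 10⁴/well and grown 24 h at 37 °C in 5% CO₂. They were exposed to 10 concentrations for 72 h, three wells each, then fixed with TCA and stained with SRB. Bound dye was dissolved in Tris base and read at OD 565 nm. Survival was expressed relative to vehicle (100%). Means came from ≥3 independent experiments, and apparent IC50 was read from the dose-response curves.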

[8] = tested on: SW1990; assay: Cytotoxicity against human SW1990 cells assessed as reduction in cell viability measured after 72 hrs by SRB assay; type: functional, cell-based; conditions: SW1990, 72 h; method in brief: as §2
[9] = tested on: Raji; assay: Cytotoxicity against human Raji cells assessed as reduction in cell viability measured after 72 hrs by MTT assay; type: functional, cell-based
Method in brief: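 Raji suspension cells (RPMI 1640, 10% FBS) were seeded at 1-5 × 10⁴/well and grown 24 h at 37 °C in 5% CO₂. They were exposed to 10 concentrations for 72 h in triplicate wells. MTT was added for 4 h, then HCl/isopropanol/SDS was added overnight, and OD was read at 550 nm. Data are means of ≥3 independent experiments, relative to vehicle, with apparent IC50 taken from the dose-response curves.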

[10] = tested on: MDA-MB-231; assay: Cytotoxicity against human MDA-MB-231 cells assessed as reduction in cell viability measured after 72 hrs by SRB assay; type: functional, cell-based; conditions: MDA-MB-231, 72 h; method in brief: as §2
[11] = tested on: SK-OV-3; assay: Cytotoxicity against human SKOV3 cells assessed as reduction in cell viability measured after 72 hrs by SRB assay; type: functional, cell-based; conditions: SK-OV-3, 72 h; method in brief: as §2
[12] = tested on: SK-OV-3; assay: Induction of apoptosis in human SKOV3 cells assessed as upregulation of caspase3 expression at 3 uM measured after 24 to 48 hrs by Hoechst-33342 staining-based immunofluorescent analysis relative to DMSO-control; type: functional, cell-based
Method in brief: (§3)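 SKOV3 cells in 24-well plates were given 3 µM compound or DMSO. They were fixed with 4% paraformaldehyde for 20 min, permeabilized with 0.3% Triton X-100 for 10 min and blocked with sheep serum. Primary antibody (caspase-3, p53, Bcl-2 or Bax) was applied overnight at 4 °C, then fluorescein-conjugated secondary for 1 h and Hoechst 33342 for 15 min. Slides were imaged by fluorescence microscopy.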

[13] = tested on: SK-OV-3; assay: Induction of apoptosis in human SKOV3 cells assessed as upregulation of p53 expression at 3 uM measured after 24 to 48 hrs by Hoechst-33342 staining-based immunofluorescent analysis relative to DMSO-control; type: functional, cell-based; method in brief: as §3
[14] = tested on: SK-OV-3; assay: Induction of apoptosis in human SKOV3 cells assessed as effect on Bax expression at 3 uM measured after 24 to 48 hrs by Hoechst-33342 staining-based immunofluorescent analysis relative to DMSO-control; type: functional, cell-based; method in brief: as §3
[15] = tested on: SK-OV-3; assay: Induction of apoptosis in human SKOV3 cells assessed as downregulation of Bcl2 expression at 3 uM measured after 24 to 48 hrs by Hoechst-33342 staining-based immunofluorescent analysis relative to DMSO-control; type: functional, cell-based; method in brief: as §3
[16] = tested on: SK-OV-3; assay: Cell cycle arrest in human SKOV3 cells assessed as accumulation at S phase at 3 uM measured after 48 hrs by propidium iodide staining-based FACS analysis(reference value: 37.31 +/- 3.48%); type: functional
[17] = tested on: A549; assay: Cytotoxicity against human A549 cells assessed as reduction in cell viability measured after 72 hrs by SRB assay; type: functional, cell-based; conditions: A549, 72 h; method in brief: as §2
[18] = tested on: SK-OV-3; assay: Cell cycle arrest in human SKOV3 cells assessed as accumulation at G0/G1 phase at 3 uM measured after 48 hrs by propidium iodide staining-based FACS analysis (reference value: 49.47 +/- 1.91%); type: functional
[19] = tested on: SK-OV-3; assay: Cell cycle arrest in human SKOV3 cells assessed as decrease in accumulation at G2/M phase at 3 uM measured after 48 hrs by propidium iodide staining-based FACS analysis; type: functional
[20] = tested on: SK-OV-3; assay: Cell cycle arrest in human SKOV3 cells assessed as decrease in accumulation at S phase at 10 uM measured after 48 hrs by propidium iodide staining-based FACS analysis; type: functional
[21] = tested on: SK-OV-3; assay: Cell cycle arrest in human SKOV3 cells assessed as decrease in accumulation at G2/M phase at 10 uM measured after 48 hrs by propidium iodide staining-based FACS analysis; type: functional
[22] = tested on: SK-OV-3; assay: Cell cycle arrest in human SKOV3 cells assessed as accumulation at G0/G1 phase at 10 uM measured after 48 hrs by propidium iodide staining-based FACS analysis; type: functional

Row | SMILES | inhibition of growth at 10 µM [1] [%] | inhibition of growth at 10 µM [2] [%] | inhibition of growth at 10 µM [3] [%] | inhibition of growth at 10 µM [4] [%] | inhibition of growth at 10 µM [5] [%] | inhibition of growth at 10 µM [6] [%] | also measured
1 | CC(C)(C)c1cc2c(OCC(=O)NCCO)c(c1)Cc1cc(C(C)(C)C)cc(c1OCC(=O)NCCO)Cc1cc(C(C)(C)C)cc(c1OCC(=O)NCCO)Cc1cc(C(C)(C)C)cc(c1OCC(=O)NCCO)Cc1cc(C(C)(C)C)cc(c1OCC(=O)NCCO)Cc1cc(C(C)(C)C)cc(c1OCC(=O)NCCO)Cc1cc(C(C)(C)C)cc(c1OCC(=O)NCCO)Cc1cc(C(C)(C)C)cc(c1OCC(=O)NCCO)C2 | 5 | 8 | 12 | 24 | 23 | 26 | –
2 | CC(C)(C)c1cc2c(O)c(c1)Cc1cc(C(C)(C)C)cc(c1OCC(=O)N(CCO)CCO)Cc1cc(C(C)(C)C)cc(c1O)Cc1cc(C(C)(C)C)cc(c1OCC(=O)N(CCO)CCO)C2 | 59 | 16 | 95 | 77 | 95 | 42 | IC50 [7]: 8.1 µM; IC50 [8]: 11.3 µM; IC50 [9]: 11.2 µM; IC50 [10]: 5.2 µM
3 | CC(C)(C)c1cc2c(OCC(=O)N(CCO)CCO)c(c1)Cc1cc(C(C)(C)C)cc(c1OCC(=O)N(CCO)CCO)Cc1cc(C(C)(C)C)cc(c1OCC(=O)N(CCO)CCO)Cc1cc(C(C)(C)C)cc(c1OCC(=O)N(CCO)CCO)Cc1cc(C(C)(C)C)cc(c1OCC(=O)N(CCO)CCO)Cc1cc(C(C)(C)C)cc(c1OCC(=O)N(CCO)CCO)Cc1cc(C(C)(C)C)cc(c1OCC(=O)N(CCO)CCO)Cc1cc(C(C)(C)C)cc(c1OCC(=O)N(CCO)CCO)C2 | 5 | 0 | 11 | 11 | 10 | 25 | –
4 | O=C(COc1c2cccc1Cc1cccc(c1OCC(=O)N(CCO)CCO)Cc1cccc(c1OCC(=O)N(CCO)CCO)Cc1cccc(c1OCC(=O)N(CCO)CCO)Cc1cccc(c1OCC(=O)N(CCO)CCO)Cc1cccc(c1OCC(=O)N(CCO)CCO)Cc1cccc(c1OCC(=O)N(CCO)CCO)Cc1cccc(c1OCC(=O)N(CCO)CCO)C2)N(CCO)CCO | 2 | 6 | 13 | 11 | 18 | 25 | –
5 | O=C(COc1c2cccc1Cc1cccc(c1OCC(=O)NCCO)Cc1cccc(c1OCC(=O)NCCO)Cc1cccc(c1OCC(=O)NCCO)Cc1cccc(c1OCC(=O)NCCO)Cc1cccc(c1OCC(=O)NCCO)Cc1cccc(c1OCC(=O)NCCO)Cc1cccc(c1OCC(=O)NCCO)C2)NCCO | 4 | 2 | 27 | 7 | 32 | 1 | –
6 | CC(C)(C)c1cc2c(O)c(c1)Cc1cc(C(C)(C)C)cc(c1OCC(=O)NCCO)Cc1cc(C(C)(C)C)cc(c1O)Cc1cc(C(C)(C)C)cc(c1OCC(=O)NCCO)C2 | 95 | 89 | 99 | 100 | 100 | 97 | IC50 [7]: 2.7 µM; IC50 [11]: 2.8 µM; IC50 [8]: 4.3 µM; Activity [12]: Active; Activity [13]: Active; Activity [14]: inactive; Activity [15]: Active; IC50 [9]: 5 µM; Activity [16]: 24.19%; IC50 [17]: 4 µM; Activity [18]: 64.25%; IC50 [10]: 5.3 µM; Activity [19]: Active
7 | CC(C)(C)c1cc2c(OCC(=O)NCCO)c(c1)Cc1cc(C(C)(C)C)cc(c1OCC(=O)NCCO)Cc1cc(C(C)(C)C)cc(c1OCC(=O)NCCO)Cc1cc(C(C)(C)C)cc(c1OCC(=O)NCCO)Cc1cc(C(C)(C)C)cc(c1OCC(=O)NCCO)Cc1cc(C(C)(C)C)cc(c1OCC(=O)NCCO)C2 | 4 | 7 | 12 | 38 | 40 | 24 | –
8 | O=C(COc1c2cccc1Cc1cccc(c1OCC(=O)N(CCO)CCO)Cc1cccc(c1OCC(=O)N(CCO)CCO)Cc1cccc(c1OCC(=O)N(CCO)CCO)Cc1cccc(c1OCC(=O)N(CCO)CCO)Cc1cccc(c1OCC(=O)N(CCO)CCO)C2)N(CCO)CCO | 0 | 5 | 22 | 6 | 9 | 19 | –
9 | O=C(COc1c2cccc1Cc1cccc(c1O)Cc1cccc(c1OCC(=O)N(CCO)CCO)Cc1cccc(c1O)C2)N(CCO)CCO | 4 | 7 | 22 | 34 | 38 | 34 | –
10 | CC(C)(C)c1cc2c(OCC(=O)N(CCO)CCO)c(c1)Cc1cc(C(C)(C)C)cc(c1OCC(=O)N(CCO)CCO)Cc1cc(C(C)(C)C)cc(c1OCC(=O)N(CCO)CCO)Cc1cc(C(C)(C)C)cc(c1OCC(=O)N(CCO)CCO)Cc1cc(C(C)(C)C)cc(c1OCC(=O)N(CCO)CCO)Cc1cc(C(C)(C)C)cc(c1OCC(=O)N(CCO)CCO)C2 | 26 | 0 | 0 | 14 | 0 | 26 | –
11 | O=C(COc1c2cccc1Cc1cccc(c1OCC(=O)NCCO)Cc1cccc(c1OCC(=O)NCCO)Cc1cccc(c1OCC(=O)NCCO)Cc1cccc(c1OCC(=O)NCCO)Cc1cccc(c1OCC(=O)NCCO)C2)NCCO | 3 | 7 | 4 | 18 | 6 | 10 | –
12 | O=C(COc1c2cccc1Cc1cccc(c1O)Cc1cccc(c1OCC(=O)NCCO)Cc1cccc(c1O)C2)NCCO | 10 | 13 | 57 | 29 | 46 | 86 | IC50 [11]: 2.3 µM; Activity [20]: Active; Activity [21]: Active; Activity [22]: Active; IC50 [10]: 1.6 µM
